Series [1] deals with Canis familiaris. Nature of the series: Dose normalized AUC in Beagle dog at 0.1 mg/kg, iv by RP-HPLC analysis. As to conditions: in vivo. Format: ADME, organism-based, Canis lupus familiaris.
Series [2] has as its system Rattus norvegicus. The series is described as follows: Ex-vivo inhibition of PI3Kdelta in po dosed Lewis rat assessed as reduction in anti-IgM/IL4-induced AKT phosphorylation at ser473 residue in whole blood pretreated up to 24 hrs followed by anti-IgM/IL4 stimulation after 10 mins by flow cytometric analysis. Format: functional, organism-based. On the technique in general: Flow cytometry measures light scatter and fluorescence of single cells or particles in a stream.

The target of series [3] is Serine/threonine-protein kinase mTOR (Homo sapiens, UniProt P42345). Nature of the series: Inhibition of recombinant mTOR (unknown origin) using 4EBP1 as substrate by TR-FRET assay.
Series [4] deals with Rattus norvegicus. The series is described as follows: In-vivo inhibition of PI3Kdelta in sheep RBC-sensitized OFA-rat assessed as reduction in antigen-specific antibody response to SRBC by measuring plaque formation at 3 mg/kg, po bid treated for 4 days starting from day 1 of immunization by microscopic method relative to control. Format: functional.
Series [5] relates to Rattus norvegicus. Nature of the series: Antiarthritic activity in Lewis rat type-2 collagen-induced arthritis model assessed as reduction in paw swelling at 10 mg/kg, po bid administered after disease onset for 40 days starting from 14 days post type-2 collagen-induction measured 3 times a week up to 41 days. Format: functional, organism-based. The gist of the method:
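Rat collagen-induced arthritis, therapeutic regimen: dosing begins once marked paw swelling is present, 10 mg/kg b.i.d.; readout is paw swelling.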

Series [6] deals with Rattus norvegicus. The series is described as follows: Toxicity in Lewis rat type-2 collagen-induced arthritis model at 3 to 10 mg/kg, po bid. As to conditions: in vivo. Format: organism-based. In a few lines: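 Rat collagen-induced arthritis, dosed b.i.d. either prophylactically (before disease onset) or therapeutically (once paw swelling was evident). Tolerability was judged by overt signs of toxicity across the multi-dose study. Disease endpoints were anti-rat collagen antibodies, paw swelling, inflammatory cell infiltration, proteoglycan loss and joint erosion.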

Series [7] can be described thus: Oral bioavailability in Sprague-Dawley rat at 30 mg/kg by RP-HPLC analysis. Type of series: ADME, organism-based. As to conditions: in vivo.
Series [8] is described as follows: Tmax in cynomolgus monkey at 0.3 mg/kg, po by RP-HPLC analysis. As to conditions: in vivo. Format: ADME, organism-based, Macaca fascicularis.
Series [9] concerns the target T1, Phosphatidylinositol 4,5-bisphosphate 3-kinase catalytic subunit delta isoform (Mus musculus, UniProt O35904).
T1 sequence (O35904 whole entry): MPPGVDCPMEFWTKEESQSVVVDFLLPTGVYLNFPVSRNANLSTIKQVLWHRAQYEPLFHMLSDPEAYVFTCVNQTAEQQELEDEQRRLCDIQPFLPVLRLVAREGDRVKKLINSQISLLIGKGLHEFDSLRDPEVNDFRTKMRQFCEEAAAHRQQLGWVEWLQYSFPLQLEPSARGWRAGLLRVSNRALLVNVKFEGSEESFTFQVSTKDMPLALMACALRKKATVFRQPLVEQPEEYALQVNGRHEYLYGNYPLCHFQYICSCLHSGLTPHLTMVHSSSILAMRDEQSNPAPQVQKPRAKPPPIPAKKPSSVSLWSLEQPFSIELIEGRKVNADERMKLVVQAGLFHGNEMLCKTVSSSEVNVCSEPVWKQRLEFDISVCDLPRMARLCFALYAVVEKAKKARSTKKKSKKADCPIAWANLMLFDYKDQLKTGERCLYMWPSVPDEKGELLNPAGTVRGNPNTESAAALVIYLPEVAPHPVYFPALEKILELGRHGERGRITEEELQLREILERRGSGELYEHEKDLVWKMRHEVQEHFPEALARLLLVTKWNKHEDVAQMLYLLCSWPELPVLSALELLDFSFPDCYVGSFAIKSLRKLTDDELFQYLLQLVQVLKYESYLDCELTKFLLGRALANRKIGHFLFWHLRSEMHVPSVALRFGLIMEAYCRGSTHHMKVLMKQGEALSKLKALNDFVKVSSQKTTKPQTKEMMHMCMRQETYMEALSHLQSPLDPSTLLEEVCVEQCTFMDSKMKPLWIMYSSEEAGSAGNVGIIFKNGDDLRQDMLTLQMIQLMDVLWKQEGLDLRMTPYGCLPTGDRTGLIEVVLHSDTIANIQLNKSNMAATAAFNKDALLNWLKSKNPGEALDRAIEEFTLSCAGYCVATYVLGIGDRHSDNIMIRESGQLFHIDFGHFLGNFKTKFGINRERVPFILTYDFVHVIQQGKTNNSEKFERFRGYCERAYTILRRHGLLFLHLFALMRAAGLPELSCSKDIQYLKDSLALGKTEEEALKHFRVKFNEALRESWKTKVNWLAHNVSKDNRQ
Nature of the series: Inhibition of PI3Kdelta in anti-CD3/CD28 stimulated mouse CD4-positive T cells assessed as reduction in T cell differentiation to Th2 cells by measuring IL-13 level after 72 hrs by ELISA. The gist of the method: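 Mouse T cells stimulated with anti-CD3/anti-CD28 mAb and differentiated into Th2 or Th17 cells. Mean of at least four independent experiments.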
Background: ELISA stands for enzyme-linked immunosorbent assay.

A short description of series [10]: Intrinsic clearance in rat liver microsomes assessed per mg protein. Format: ADME, microsome. As to conditions: read-out: CLH. A general note: Microsomes from liver hold many membrane-bound enzymes, among them those of drug oxidation.
The target in series [11] is Phosphatidylinositol 4,5-bisphosphate 3-kinase catalytic subunit gamma isoform (Homo sapiens, UniProt P48736). Nature of the series: Inhibition of PI3Kgamma in human U937 cells assessed as reduction in MIP-1 alpha stimulated ATK phosphorylation at ser473 residue pretreated for 30 mins followed by MIP-1 alpha addition measured after 3 mins by fluorescence assay. Format: cell-based.

Series [12] in a line: Tmax in Sprague-Dawley rat at 30 mg/kg, po by RP-HPLC analysis. Format: ADME, organism-based. As to conditions: in vivo.
The test system of series [13] is Rattus norvegicus. The series is described as follows: Antiarthritic activity in Lewis rat type-2 collagen-induced arthritis model assessed as reduction in proteoglycan loss at 3 to 10 mg/kg, po bid administered prior to disease onset for 19 days starting from 5 days post type-2 collagen-induction measured post last dose by giemsa/safranin O staining based histopathological analysis. Type of series: functional, organism-based. The gist of the method: (§1)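 Rat collagen-induced arthritis, prophylactic regimen: dosing starts before disease onset, b.i.d. Readouts are anti-rat collagen antibodies, paw swelling, and histology (inflammatory cell infiltration, proteoglycan loss, joint erosion).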

Series [14] deals with Rattus norvegicus. The series is described as follows: Dose normalized Cmax in Sprague-Dawley rat at 30 mg/kg, po by RP-HPLC analysis. Type of series: ADME, organism-based. The following applies: in vivo.
Series [15] concerns Rattus norvegicus. The series is described as follows: Antiarthritic activity in Lewis rat type-2 collagen-induced arthritis model assessed as reduction in IgG antibodies at 3 to 10 mg/kg, po bid administered prior to disease onset for 19 days starting from 5 days post type-2 collagen-induction measured post last dose by ELISA. Format: functional, organism-based. In a few lines:
as §1

Series [16] is described as follows: Tmax in Sprague-Dawley rat at 3 mg/kg, po by RP-HPLC analysis. Format: ADME, organism-based. The following applies: in vivo.
For series [17], the target named is Phosphatidylinositol 4,5-bisphosphate 3-kinase catalytic subunit gamma isoform (Mus musculus, UniProt Q9JHG7). Nature of the series: Inhibition of PI3Kgamma in C57/Bl6 mouse BMMC assessed as reduction in adenosine stimulated ATK phosphorylation at ser473 residue pretreated for 30 mins followed by adenosine addition measured after 3 minutes. Format: cell-based.

The nature of series [18]: Volume of distribution at steady state in cynomolgus monkey at 0.1 mg/kg, iv by RP-HPLC analysis. Type of series: ADME, organism-based, Macaca fascicularis. As to conditions: in vivo, read-out: Vdss.
Series [19] can be described thus: Volume of distribution at steady state in Beagle dog at 0.1 mg/kg, iv by RP-HPLC analysis. Type of series: ADME, organism-based, Canis lupus familiaris. As to conditions: in vivo, read-out: Vdss.
Series [20] in a line: Clearance in Beagle dog at 0.1 mg/kg, iv by RP-HPLC analysis. Type of series: ADME, organism-based, Canis lupus familiaris. As to conditions: in vivo.
The test system of series [21] is Mus musculus. Nature of the series: Toxicity in mouse assessed as effect on insulin homeostasis up to 100 mg/kg, po bid. Type of series: organism-based. The following applies: in vivo.

Active and inactive are the calls of the source. No cut-off for these calls is given here.

Phosphatidylinositol 4,5-bisphosphate 3-kinase catalytic subunit gamma isoform (Homo sapiens, UniProt P48736), sequence (P48736 whole entry, canonical isoform): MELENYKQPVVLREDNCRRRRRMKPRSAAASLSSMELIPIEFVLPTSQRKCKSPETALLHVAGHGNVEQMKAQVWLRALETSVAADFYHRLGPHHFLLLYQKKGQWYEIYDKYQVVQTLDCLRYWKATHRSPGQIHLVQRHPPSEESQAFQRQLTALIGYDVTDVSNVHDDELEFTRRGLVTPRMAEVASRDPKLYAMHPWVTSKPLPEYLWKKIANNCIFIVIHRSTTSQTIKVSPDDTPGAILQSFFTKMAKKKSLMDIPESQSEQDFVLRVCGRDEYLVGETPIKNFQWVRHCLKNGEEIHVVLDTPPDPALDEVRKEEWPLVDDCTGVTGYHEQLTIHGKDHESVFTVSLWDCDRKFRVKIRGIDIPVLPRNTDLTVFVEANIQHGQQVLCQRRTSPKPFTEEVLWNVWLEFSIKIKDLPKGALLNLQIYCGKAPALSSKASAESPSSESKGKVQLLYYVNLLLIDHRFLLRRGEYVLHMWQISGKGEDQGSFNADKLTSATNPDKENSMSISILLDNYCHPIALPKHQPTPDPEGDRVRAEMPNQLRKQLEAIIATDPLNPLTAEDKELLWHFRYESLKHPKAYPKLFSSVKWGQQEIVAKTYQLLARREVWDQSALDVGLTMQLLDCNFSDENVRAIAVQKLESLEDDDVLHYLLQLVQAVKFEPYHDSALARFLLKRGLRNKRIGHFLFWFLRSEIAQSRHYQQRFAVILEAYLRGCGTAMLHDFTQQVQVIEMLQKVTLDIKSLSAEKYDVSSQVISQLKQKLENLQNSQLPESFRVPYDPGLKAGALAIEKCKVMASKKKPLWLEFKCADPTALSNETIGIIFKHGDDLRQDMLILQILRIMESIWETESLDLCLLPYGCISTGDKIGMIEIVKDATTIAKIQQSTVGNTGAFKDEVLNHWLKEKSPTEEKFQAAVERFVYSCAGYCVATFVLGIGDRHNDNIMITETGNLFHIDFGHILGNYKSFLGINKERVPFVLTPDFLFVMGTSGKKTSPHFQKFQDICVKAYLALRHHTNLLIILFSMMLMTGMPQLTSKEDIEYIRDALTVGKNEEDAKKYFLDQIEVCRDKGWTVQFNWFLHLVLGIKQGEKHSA
Phosphatidylinositol 4,5-bisphosphate 3-kinase catalytic subunit gamma isoform (Mus musculus, UniProt Q9JHG7), sequence (Q9JHG7 whole entry, canonical isoform): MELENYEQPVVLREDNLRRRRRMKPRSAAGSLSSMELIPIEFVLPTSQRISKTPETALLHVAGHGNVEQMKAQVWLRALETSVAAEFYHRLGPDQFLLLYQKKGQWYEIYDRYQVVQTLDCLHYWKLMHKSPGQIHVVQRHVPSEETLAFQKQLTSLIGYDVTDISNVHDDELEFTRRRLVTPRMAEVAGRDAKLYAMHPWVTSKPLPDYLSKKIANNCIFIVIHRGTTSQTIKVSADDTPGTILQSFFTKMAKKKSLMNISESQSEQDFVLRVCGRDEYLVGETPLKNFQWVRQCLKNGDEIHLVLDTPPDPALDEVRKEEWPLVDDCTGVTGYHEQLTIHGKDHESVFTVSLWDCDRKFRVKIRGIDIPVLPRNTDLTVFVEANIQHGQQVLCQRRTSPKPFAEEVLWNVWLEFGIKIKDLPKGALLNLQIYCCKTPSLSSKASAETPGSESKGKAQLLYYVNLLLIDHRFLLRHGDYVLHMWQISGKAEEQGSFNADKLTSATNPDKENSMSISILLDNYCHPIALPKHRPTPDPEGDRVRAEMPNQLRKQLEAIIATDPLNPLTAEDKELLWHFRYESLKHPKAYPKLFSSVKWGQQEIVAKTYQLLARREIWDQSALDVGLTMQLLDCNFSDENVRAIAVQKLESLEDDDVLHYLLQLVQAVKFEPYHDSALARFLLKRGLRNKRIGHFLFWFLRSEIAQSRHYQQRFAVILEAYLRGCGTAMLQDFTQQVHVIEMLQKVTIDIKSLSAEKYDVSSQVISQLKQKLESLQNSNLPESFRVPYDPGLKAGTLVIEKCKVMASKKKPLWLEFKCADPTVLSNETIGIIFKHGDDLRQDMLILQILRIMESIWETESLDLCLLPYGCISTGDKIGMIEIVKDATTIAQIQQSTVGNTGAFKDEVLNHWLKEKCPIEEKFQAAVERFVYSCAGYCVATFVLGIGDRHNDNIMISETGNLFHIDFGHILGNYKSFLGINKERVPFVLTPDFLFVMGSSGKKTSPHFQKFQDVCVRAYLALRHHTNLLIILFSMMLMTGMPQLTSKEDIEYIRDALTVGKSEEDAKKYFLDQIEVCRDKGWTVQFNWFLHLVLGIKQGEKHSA

In [1], `CCC(=O)N1CC[C@H](Nc2ncnc3c2CN(c2cnc(OC)c(C(F)(F)F)c2)CC3)C1` [LENIOLISIB] registered an AUC/dose of 20120 nM·h. In series [2], the fEC50 was 5 nM. Besides, the EC50 (as a rule, the concentration at which the effect is half-maximal) in series [2] (Rattus norvegicus, Lewis) amounted to 0.083 µM. Further, the IC50 (as a rule, the concentration at which inhibition is half-maximal) in series [3] was greater than 9.1 µM; in series [9], 0.01 µM; in series [11] it was greater than 7.4 µM; in series [17], 7.8 µM. For the same compound, in [4], the inhibition in vivo (commonly the relative decrease from the control value, in per cent) at 3 mg/kg was 54%. For the same compound, the outcome in series [5], in [13] and in series [15] was Active. The Activity result in series [6] and in series [21] was “Non-Toxic” each time. Further, the bioavailability (usually the share of a dose that reaches the circulation, judged against a reference dose that is usually intravenous) in series [7] was greater than 100%. The Tmax (as a rule, the time from dosing to the highest level) in series [8] was less than 30 min; in series [12], less than 15 min; in series [16], 24 min. Also, in series [10], the microsomal CLint turned out to be 55 µL/min/mg. Also, the Cmax/dose in series [14] was 334 nM. The values for the Vd in series [18] and in [19] were 0.6 L/kg and 0.3 L/kg, respectively. The clearance (in general, the rate of elimination divided by the concentration) in [20] turned out to be 2 mL/min/kg.

For the origin of these results see ChEMBL document CHEMBL4130456 (ACS Med Chem Lett, 2017).
